# Results: ChEMBL document CHEMBL4130351, “Novel pyrazolopyrimidines: Synthesis, in vitro cytotoxic activity and mechanistic investigation” (Eur J Med Chem, 2017)
# Legend:
# MCF7 [1] = experiment: Cytotoxicity against human MCF7 cells assessed as reduction in cell viability after 72 hrs by MTT assay; format: functional, cell-based; conditions: MCF7, 72 h
# In short: (§1)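 MCF-7 and HepG2 cells in exponential growth were trypsinized and seeded at 1000–2000 cells/well, then incubated 24 h at 37 °C. Compound exposure was 72 h at 0.1, 10, 100 and 1000 μM. Cells took up 5% MTT for 2 h, and formazan was dissolved in acidified isopropanol for 30 min at room temperature. A570 was read, viability expressed as % of control, and IC50 obtained by curve fitting.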
# HepG2 [2] = experiment: Cytotoxicity against human HepG2 cells assessed as reduction in cell viability after 72 hrs by MTT assay; format: functional, cell-based; conditions: HepG2, 72 h; in short: as §1
# HepG2 [3] = experiment: Induction of apoptosis in human HepG2 cells assessed as early apoptotic cells at 0.4 uM after 48 hrs by Annexin V/propidium iodide double staining-based flow cytometry (reference value: 0.61 %); format: functional
# In short: (§2)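 MCF-7 exposed at 1.4 μM or HepG2 at 0.4 μM for 24 or 48 h. Cells were collected in PBS, fixed in ice-cold 70% ethanol, washed, then resuspended in PI staining solution containing 0.1 mg/mL RNase plus PE-Annexin V. Staining was 10 min in the dark at 37 °C, followed by FACSCalibur flow cytometry.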
# HepG2 [4] = experiment: Induction of apoptosis in human HepG2 cells assessed as necrotic cells at 0.4 uM after 24 hrs by Annexin V/propidium iodide double staining-based flow cytometry (reference value: 0.09 %); format: functional; in short: as §2
# [5] = target: Cyclin-dependent kinase 2 (Homo sapiens) (UniProt P24941); experiment: Inhibition of CDK2 (unknown origin) at 0.5 uM by CDKN2A antibody-based spectrophotometry
# [6] = target: Cyclin-dependent kinase 2 (Homo sapiens) (UniProt P24941); experiment: Inhibition of CDK2 (unknown origin) at 0.004 uM by CDKN2A antibody-based spectrophotometry
# HepG2 [7] = experiment: Induction of apoptosis in human HepG2 cells at 0.4 uM after 48 hrs by Annexin V/propidium iodide double staining-based flow cytometry (reference value: 0.84%); format: functional; in short: as §2
# HepG2 [8] = experiment: Cell cycle arrest in human HepG2 cells assessed as accumulation at G2/M phase at 0.4 uM after 48 hrs by propidium iodide staining-based flow cytometry (reference value: 4.36%); format: functional
# [9] = target: Cyclin-dependent kinase inhibitor 1B (Homo sapiens) (UniProt P46527); experiment: Activation of human P27kip1 at 0.40 uM using TMB as substrate by ELISA (reference value: 0%)
# In short: (§3)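 Sandwich ELISAs on treated cells for p21Cip1 and p27Kip1: antibody-coated wells, detecting antibody, then HRP conjugate, with incubation and washing between steps. TMB substrate, reaction stopped, absorbance read at 450 nm. Output is residual concentration in pg/mL, expressed as % activation over untreated control.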
# [10] = target: Cyclin-dependent kinase inhibitor 1 (Homo sapiens) (UniProt P38936); experiment: Activation of human P21cip1 at 0.40 uM using TMB as substrate by ELISA (reference value: 0%); in short: as §3
# HepG2 [11] = experiment: Induction of apoptosis in human HepG2 cells assessed as necrotic cells at 0.4 uM after 48 hrs by Annexin V/propidium iodide double staining-based flow cytometry (reference value: 0.09 %); format: functional; in short: as §2
# HepG2 [12] = experiment: Cell cycle arrest in human HepG2 cells assessed as accumulation at G0/G1 phase at 0.4 uM after 24 hrs by propidium iodide staining-based flow cytometry (reference value: 73.11%); format: functional
# HepG2 [13] = experiment: Cell cycle arrest in human HepG2 cells assessed as accumulation at S phase at 0.4 uM after 48 hrs by propidium iodide staining-based flow cytometry (reference value: 21.69%); format: functional
# HepG2 [14] = experiment: Induction of apoptosis in human HepG2 cells assessed as late apoptotic cells at 0.4 uM after 24 hrs by Annexin V/propidium iodide double staining-based flow cytometry (reference value: 0.14 %); format: functional; in short: as §2
# HepG2 [15] = experiment: Induction of apoptosis in human HepG2 cells assessed as early apoptotic cells at 0.4 uM after 24 hrs by Annexin V/propidium iodide double staining-based flow cytometry (reference value: 0.61 %); format: functional; in short: as §2
# HepG2 [16] = experiment: Induction of apoptosis in human HepG2 cells assessed as viable cells at 0.4 uM after 48 hrs by Annexin V/propidium iodide double staining-based flow cytometry (reference value: 99.16 %); format: functional; conditions: HepG2, 48 h, read-out: Activity; in short: as §2
# HepG2 [17] = experiment: Induction of apoptosis in human HepG2 cells at 0.4 uM after 24 hrs by Annexin V/propidium iodide double staining-based flow cytometry (reference value: 0.84%); format: functional; in short: as §2
# HepG2 [18] = experiment: Cell cycle arrest in human HepG2 cells assessed as accumulation at S phase at 0.4 uM after 24 hrs by propidium iodide staining-based flow cytometry (reference value: 21.69%); format: functional
# HepG2 [19] = experiment: Induction of apoptosis in human HepG2 cells assessed as late apoptotic cells at 0.4 uM after 48 hrs by Annexin V/propidium iodide double staining-based flow cytometry (reference value: 0.14 %); format: functional; in short: as §2
# HepG2 [20] = experiment: Cell cycle arrest in human HepG2 cells assessed as accumulation at G0/G1 phase at 0.4 uM after 48 hrs by propidium iodide staining-based flow cytometry (reference value: 73.11%); format: functional
# [21] = target: Cyclin-dependent kinase 2 (Homo sapiens) (UniProt P24941); experiment: Inhibition of CDK2 (unknown origin) at 0.4 uM by CDKN2A antibody-based spectrophotometry
# [22] = target: Cyclin-dependent kinase 2 (Homo sapiens) (UniProt P24941); experiment: Inhibition of CDK2 (unknown origin) at 0.02 uM by CDKN2A antibody-based spectrophotometry
# HepG2 [23] = experiment: Cell cycle arrest in human HepG2 cells assessed as accumulation at G2/M phase at 0.4 uM after 24 hrs by propidium iodide staining-based flow cytometry (reference value: 4.36%); format: functional
# HepG2 [24] = experiment: Induction of apoptosis in human HepG2 cells assessed as caspase-3 activation at 0.4 uM after 10 mins by ELISA relative to control; format: functional
# In short: (§4)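 MCF-7 treated at 1.4 μM or HepG2 at 0.4 μM. Cells were trypsinized, rinsed in PBS, pelleted (105–106 cells) and resuspended in 1 mL PBS. Lysis was by three freeze/thaw cycles, followed by a 1500×g spin for 10 min at 2–8 °C. Active caspase-3 (cleaved at Asp175/Ser176) in the lysate was quantified by sandwich ELISA with an anti-rabbit HRP step, read at 450 nm, in pg/mL against control.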
# [25] = target: Cyclin-dependent kinase 2 (Homo sapiens) (UniProt P24941); experiment: Inhibition of CDK2 (unknown origin) at 0.1 uM by CDKN2A antibody-based spectrophotometry
# In short: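 Sandwich enzyme immunoassay using a plate pre-coated with CDKN2A-specific antibody. Detection used a biotinylated anti-CDKN2A antibody, then avidin-HRP and substrate; the reaction was stopped and read at 450 nm. Compound levels tested were 0.004, 0.02, 0.1, 0.4 and 0.5 ug/mL, reported as % inhibition. IC50 was derived by Boltzmann sigmoidal nonlinear regression.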
# HepG2 [26] = experiment: Induction of apoptosis in human HepG2 cells assessed as viable cells at 0.4 uM after 24 hrs by Annexin V/propidium iodide double staining-based flow cytometry (reference value: 99.16 %); format: functional; conditions: HepG2, 24 h, read-out: Activity; in short: as §2
# MCF7 [27] = experiment: Induction of apoptosis in human MCF7 cells assessed as necrotic cells at 1.4 uM after 24 hrs by Annexin V/propidium iodide double staining-based flow cytometry (reference value: 0.05 %); format: functional; in short: as §2
# MCF7 [28] = experiment: Induction of apoptosis in human MCF7 cells assessed as early apoptotic cells at 1.4 uM after 24 hrs by Annexin V/propidium iodide double staining-based flow cytometry (reference value: 0.39 %); format: functional; in short: as §2
# MCF7 [29] = experiment: Induction of apoptosis in human MCF7 cells assessed as necrotic cells at 1.4 uM after 48 hrs by Annexin V/propidium iodide double staining-based flow cytometry (reference value: 0.05 %); format: functional; in short: as §2
# MCF7 [30] = experiment: Induction of apoptosis in human MCF7 cells assessed as viable cells at 1.4 uM after 48 hrs by Annexin V/propidium iodide double staining-based flow cytometry (reference value: 99.38 %); format: functional; conditions: MCF7, 48 h, read-out: Activity; in short: as §2
# MCF7 [31] = experiment: Induction of apoptosis in human MCF7 cells assessed as late apoptotic cells at 1.4 uM after 24 hrs by Annexin V/propidium iodide double staining-based flow cytometry (reference value: 0.18 %); format: functional; in short: as §2
# MCF7 [32] = experiment: Cell cycle arrest in human MCF7 cells assessed as accumulation at G0/G1 phase at 1.4 uM after 48 hrs by propidium iodide staining-based flow cytometry (reference value: 71.70%); format: functional
# MCF7 [33] = experiment: Induction of apoptosis in human MCF7 cells assessed as early apoptotic cells at 1.4 uM after 48 hrs by Annexin V/propidium iodide double staining-based flow cytometry (reference value: 0.39 %); format: functional; in short: as §2
# MCF7 [34] = experiment: Cell cycle arrest in human MCF7 cells assessed as accumulation at S phase at 1.4 uM after 24 hrs by propidium iodide staining-based flow cytometry (reference value: 22.45%); format: functional
# MCF7 [35] = experiment: Induction of apoptosis in human MCF7 cells assessed as late apoptotic cells at 1.4 uM after 48 hrs by Annexin V/propidium iodide double staining-based flow cytometry (reference value: 0.18 %); format: functional; in short: as §2
# MCF7 [36] = experiment: Induction of apoptosis in human MCF7 cells assessed as viable cells at 1.4 uM after 24 hrs by Annexin V/propidium iodide double staining-based flow cytometry (reference value: 99.38 %); format: functional; conditions: MCF7, 24 h, read-out: Activity; in short: as §2
# MCF7 [37] = experiment: Cell cycle arrest in human MCF7 cells assessed as accumulation at S phase at 1.4 uM after 48 hrs by propidium iodide staining-based flow cytometry (reference value: 22.45%); format: functional
# MCF7 [38] = experiment: Cell cycle arrest in human MCF7 cells assessed as accumulation at G2/M phase at 1.4 uM after 48 hrs by propidium iodide staining-based flow cytometry (reference value: 5.23%); format: functional
# MCF7 [39] = experiment: Induction of apoptosis in human MCF7 cells at 1.4 uM after 24 hrs by Annexin V/propidium iodide double staining-based flow cytometry (reference value: 0.62%); format: functional; in short: as §2
# MCF7 [40] = experiment: Induction of apoptosis in human MCF7 cells at 1.4 uM after 48 hrs by Annexin V/propidium iodide double staining-based flow cytometry (reference value: 0.62%); format: functional; in short: as §2
# MCF7 [41] = experiment: Cell cycle arrest in human MCF7 cells assessed as accumulation at G2/M phase at 1.4 uM after 24 hrs by propidium iodide staining-based flow cytometry (reference value: 5.23%); format: functional
# MCF7 [42] = experiment: Cell cycle arrest in human MCF7 cells assessed as accumulation at G0/G1 phase at 1.4 uM after 24 hrs by propidium iodide staining-based flow cytometry (reference value: 71.70%); format: functional
# MCF7 [43] = experiment: Induction of apoptosis in human MCF7 cells assessed as caspase-3 activation at 1.4 uM after 10 mins by ELISA relative to control; format: functional; in short: as §4
# Cyclin-dependent kinase inhibitor 1B (Homo sapiens), sequence (P46527 whole entry): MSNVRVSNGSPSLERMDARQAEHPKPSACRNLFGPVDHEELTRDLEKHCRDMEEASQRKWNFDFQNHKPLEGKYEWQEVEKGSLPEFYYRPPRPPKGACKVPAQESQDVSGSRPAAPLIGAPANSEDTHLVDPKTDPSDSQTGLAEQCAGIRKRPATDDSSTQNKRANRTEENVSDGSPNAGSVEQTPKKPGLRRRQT
# Cyclin-dependent kinase inhibitor 1 (Homo sapiens), sequence (P38936 whole entry): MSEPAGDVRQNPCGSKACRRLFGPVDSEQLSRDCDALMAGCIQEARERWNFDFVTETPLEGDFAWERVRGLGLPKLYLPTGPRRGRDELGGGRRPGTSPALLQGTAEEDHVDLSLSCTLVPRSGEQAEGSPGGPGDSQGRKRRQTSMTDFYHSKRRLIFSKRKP
structure (smiles),measurement,setting,value
Nc1ncnc2c1cnn2-c1ccc(S(N)(=O)=O)cc1,IC50,MCF7 [1],40.7 µM
same,IC50,HepG2 [2],95.5 µM
NS(=O)(=O)c1ccc(-n2ncc3c(=O)[nH]c(-c4ccc(F)cc4)nc32)cc1,IC50,MCF7 [1],38 µM
same,IC50,HepG2 [2],2.66 µM
NS(=O)(=O)c1ccc(-n2ncc3c(=O)[nH]c(-c4ccccc4)nc32)cc1,IC50,MCF7 [1],> 100 µM
same,IC50,HepG2 [2],77.6 µM
N#Cc1cnn(-c2ccc(S(N)(=O)=O)cc2)c1N,IC50,MCF7 [1],> 100 µM
same,IC50,HepG2 [2],> 100 µM
N=c1[nH]c(=O)[nH]c2c1cnn2-c1ccc(S(N)(=O)=O)cc1,Activity,HepG2 [3],9.76%
same,Activity,HepG2 [4],1.29%
same,inhibition,[5],81.8%
same,inhibition,[6],12.6%
same,Activity,HepG2 [7],16.71%
same,Activity,HepG2 [8],48.91%
same,Activity,[9],8.5%
same,Activity,[10],10.1%
same,Activity,HepG2 [11],1.03%
same,Activity,HepG2 [12],36.55%
same,Activity,HepG2 [13],24.67%
same,Activity,HepG2 [14],4.79%
same,Activity,HepG2 [15],7.64%
same,viability at 0.4 µM,HepG2 [16],83.3%
same,IC50,MCF7 [1],> 100 µM
same,IC50,HepG2 [2],0.4 µM
same,Activity,HepG2 [17],13.92%
same,Activity,HepG2 [18],25.66%
same,Activity,HepG2 [19],5.92%
same,Activity,HepG2 [20],9.62%
same,inhibition,[21],68.8%
same,inhibition,[22],39%
same,Activity,HepG2 [23],23.78%
same,fold change (FC),HepG2 [24],36
same,inhibition,[25],53.1%
same,viability at 0.4 µM,HepG2 [26],86.3%
COc1ccc(-c2nc3c(cnn3-c3ccc(S(N)(=O)=O)cc3)c(=O)[nH]2)cc1,Activity,MCF7 [27],0.41%
same,Activity,MCF7 [28],4.39%
same,Activity,MCF7 [29],1.48%
same,viability at 1.4 µM,MCF7 [30],88.4%
same,Activity,MCF7 [31],2.58%
same,Activity,MCF7 [32],72.3%
same,Activity,MCF7 [33],6.49%
same,Activity,MCF7 [34],27.92%
same,IC50,MCF7 [1],1.4 µM
same,IC50,HepG2 [2],> 100 µM
same,Activity,MCF7 [35],3.64%
same,viability at 1.4 µM,MCF7 [36],72.6%
same,Activity,MCF7 [37],16.09%
same,Activity,MCF7 [38],0%
same,Activity,MCF7 [39],7.38%
same,Activity,MCF7 [40],11.61%
same,Activity,MCF7 [41],0%
same,Activity,MCF7 [42],64.7%
same,fold change (FC),MCF7 [43],32
